Results: ChEMBL document CHEMBL1629439, “High-throughput identification of antibacterials against methicillin-resistant Staphylococcus aureus (MRSA) and the transglycosylase” (Bioorg Med Chem, 2010)
In brackets after ≈: the same amount, converted by molar mass.

Key:
[1] = tested on: Stenotrophomonas maltophilia; test: Antimicrobial activity against Stenotrophomonas maltophilia ATCC 13637 after 18 to 24 hrs by alamar blue assay; type: functional; conditions: Stenotrophomonas maltophilia, ATCC 13637; read-out: MIC
Summary of the method: (§1)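 Broth microdilution per NCCLS in Mueller-Hinton broth, 8-point twofold dilutions, 384-well format. Exponential-phase cells at 5 × 10^5 cells/ml incubated with compound 18–24 h at 37 °C, then 20% Alamar blue added and fluorescence read. MIC90 taken as the lowest concentration preventing at least 90% bacterial growth.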

Escherichia coli = test: Antimicrobial activity against Escherichia coli ATCC […] after 18 to 24 hrs by alamar blue assay; type: functional; conditions: Escherichia coli; read-out: MIC; summary of the method: as §1
Serratia marcescens = test: Antimicrobial activity against Serratia marcescens ATCC 14756 after 18 to 24 hrs by alamar blue assay; type: functional; conditions: Serratia marcescens, ATCC 14756; read-out: MIC; summary of the method: as §1
Bacillus subtilis = test: Antimicrobial activity against Bacillus subtilis ATCC 23857 after 18 to 24 hrs by alamar blue assay; type: functional; summary of the method: as §1
[2] = tested on: Mycolicibacterium smegmatis; test: Antimicrobial activity against Mycobacterium smegmatis BCRC 11565 after 18 to 24 hrs by alamar blue assay; type: functional; conditions: Mycolicibacterium smegmatis, BCRC 11565; read-out: MIC; summary of the method: as §1
Staphylococcus aureus [3] = test: Antimicrobial activity against methicillin-resistant Staphylococcus aureus ATCC 33592 after 18 to 24 hrs by alamar blue assay; type: functional; conditions: Staphylococcus aureus, ATCC 33592; read-out: MIC
Summary of the method: (§2)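 Broth microdilution per NCCLS standard, Mueller-Hinton broth, 8-point twofold dilutions; exponentially growing cells at 5 10^5 cells/ml with compound, 18–24 h at 37 C; 20% Alamar blue added, fluorescence read; MIC90 taken as lowest concentration preventing at least 90% growth.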

Staphylococcus aureus [4] = test: Antimicrobial activity against Staphylococcus aureus ATCC 29213 after 18 to 24 hrs by alamar blue assay
Staphylococcus aureus [5] = test: Antimicrobial activity against oxacillin- and methicillin-resistant Staphylococcus aureus isolate Sa-OXA-R2 after 18 to 24 hrs by alamar blue assay; type: functional; summary of the method: as §2
Pseudomonas aeruginosa = test: Antimicrobial activity against Pseudomonas aeruginosa ATCC 25619 after 18 to 24 hrs by alamar blue assay; type: functional; conditions: Pseudomonas aeruginosa, ATCC 25619; read-out: MIC; summary of the method: as §1
Staphylococcus aureus [6] = test: Antimicrobial activity against methicillin-resistant Staphylococcus aureus isolate NTUH4722 after 18 to 24 hrs by alamar blue assay; type: functional; summary of the method: as §2
Acinetobacter baumannii = test: Antimicrobial activity against Acinetobacter baumannii ATCC 49139 after 18 to 24 hrs by alamar blue assay; type: functional; conditions: Acinetobacter baumannii, ATCC 49139; read-out: MIC; summary of the method: as §1

Row | Structure (SMILES) | MIC [1] [mg/L] | MIC (Escherichia coli) [mg/L] | MIC (Serratia marcescens) [mg/L] | MIC (Bacillus subtilis) [mg/L] | MIC [2] [mg/L] | MIC (Staphylococcus aureus [3]) [mg/L] | MIC (Staphylococcus aureus [4]) [mg/L] | MIC (Staphylococcus aureus [5]) [mg/L] | MIC (Pseudomonas aeruginosa) [mg/L] | MIC (Staphylococcus aureus [6]) [mg/L] | MIC (Acinetobacter baumannii) [mg/L]
1 | CC[C@@H](C)[C@H](NC(=O)Cc1c(C)c2cc3c(-c4ccc(Cl)cc4)coc3c(C)c2oc1=O)C(=O)O | > 256 | > 256 | > 256 | > 64 | 1 (≈ 2.02 µM) | 2.5 (≈ 5.04 µM) | 2.5 (≈ 5.04 µM) | 2.5 (≈ 5.04 µM) | > 256 | 2.5 (≈ 5.04 µM) | > 256
2 | Cc1c(CC(=O)N2CCC[C@H]2C(=O)O)c(=O)oc2c(C)c3occ(-c4ccc(Cl)cc4)c3cc12 | > 256 | > 256 | > 256 | > 64 | 1 (≈ 2.08 µM) | 0.3 (≈ 0.625 µM) | 0.3 (≈ 0.625 µM) | 0.6 (≈ 1.25 µM) | > 256 | 0.3 (≈ 0.625 µM) | > 256
3 | Cc1c(CC(=O)N2CCC(C(=O)O)(c3ccccc3)CC2)c(=O)oc2c(C)c3occ(-c4ccc(Cl)cc4)c3cc12 | > 256 | > 256 | > 256 | > 64 | 1 (≈ 1.75 µM) | 2.5 (≈ 4.39 µM) | 2.5 (≈ 4.39 µM) | 2.5 (≈ 4.39 µM) | > 256 | 2.5 (≈ 4.39 µM) | > 256
4 | Cc1c(CCC(=O)O)c(=O)oc2c(C)c3occ(-c4ccc(Br)cc4)c3cc12 | > 256 | > 256 | > 256 | > 64 | 1 (≈ 2.27 µM) | 1 (≈ 2.27 µM) | 0.5 (≈ 1.13 µM) | 1 (≈ 2.27 µM) | > 256 | 0.5 (≈ 1.13 µM) | > 256
5 | CCCc1cc(O)nc(N2NC(C)=CC2NC(=O)c2cccs2)n1 (stereo unspecified) | > 256 | > 256 | > 256 | 0.25 (≈ 0.724 µM) | 0.25 (≈ 0.724 µM) | 1 (≈ 2.89 µM) | 1 (≈ 2.89 µM) | 1 (≈ 2.89 µM) | > 256 | 1 (≈ 2.89 µM) | > 256
6 | O=C(Nc1cc(Cl)ccc1Cl)c1cc(Cl)cc(Cl)c1O | 16 (≈ 45.6 µM) | 8 (≈ 22.8 µM) | 16 (≈ 45.6 µM) | < 0.03 | 0.5 (≈ 1.42 µM) | 0.5 (≈ 1.42 µM) | 1 (≈ 2.85 µM) | 2 (≈ 5.7 µM) | 16 (≈ 45.6 µM) | 0.5 (≈ 1.42 µM) | 16 (≈ 45.6 µM)
